Laboratory results as given in ChEMBL document CHEMBL1124794, “Synthesis, chemistry, and antineoplastic activity of alpha-halopyridinium salts: potential pyridone prodrugs of acylated vinylogous carbinolamine tumor inhibitors” (J Med Chem, 1990).

Legend:
[1] = Half life at the pH 3.5; assay type: ADME; settings: buffer
Summary of the method: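 Bis-carbamate in acetonitrile–water (1:1; buffer added to a 0.5 mg/mL acetonitrile solution), 0.05 M buffer, ionic strength 0.136 (KCl), 25 ± 0.1 °C. Buffers: phosphate pH 2.0; citrate pH 3.0–3.5; succinate pH 4.0; acetate pH 5.0; phosphate pH 6.0–8.0; borate pH 9.0; carbonate pH 10.0. HPLC bis-carbamate peak-area loss, ln(area0/areat) vs time slope = kobs. Duplicates averaged.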

L1210 [2] = test: In vivo activity against murine L1210 tumor system at the dose of 100 mg/kg, activity expressed as KE; assay type: functional, Mus musculus
[3] = In vivo activity against murine M5076 tumor system at the dose of 36 mg/kg, activity expressed as TDS; 10/10; assay type: functional, Mus musculus
Summary of the method: (§1)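 M5076: ascitic fluid with ca. 10^6 cells inoculated ip into CD2F1 mice. Dosing started 24 h after inoculation and was then given every 4 days for four doses in total, from solutions or suspensions made fresh each day. Toxicity day survivors were scored on day 5. Body weight difference is day 14 minus day 1. %T/C is based on median survival time versus controls.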

P388 [4] = test: In vivo activity against P388 Lymphocytic Leukemia in CD2F1 mice at the dose of 100 mg/kg, activity expressed as TDS; 5/6; assay type: functional, Mus musculus
Summary of the method: (§2)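 CD2F1 mice were inoculated with ascitic fluid holding ca. 10^6 P388 cells. Drug was given daily from 24 h after inoculation, from solutions or suspensions made fresh each day, some as a saline suspension. TDS is survivors/initial animals on day 5. BWD is body weight on day 5 minus day 1. %T/C compares median survival of treated and control mice.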

P388 [5] = test: In vivo activity against P388 Lymphocytic Leukemia in CD2F1 mice at the dose of 100 mg/kg, activity expressed as % T/C; assay type: functional, Mus musculus; summary of the method: as §2
[6] = Effect of Ionic strength (0.10 M NaCl)on the hydrolysis of pyridinium Moity in 0.02 M buffer concentration, pH 7.4,25 degree C; assay type: ADME
Summary of the method: (§3)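 Pyridinium salt in 0.02 M phosphate buffer, pH 7.4, 25 °C, with NaCl varied 0.10–1.0 M. Loss of the pyridinium chromophore's UV absorbance maximum (conversion to pyridone) followed over time. Pseudo-first-order kobs and half-life derived from that decay.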

[7] = Effect of phosphate buffer on the hydrolysis of alpha Fluoropyridinium Moity at the concentration of 0.02M, pH 8.0, 25 degree C; assay type: ADME
Summary of the method: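 α-Fluoropyridinium hydrolysis to pyridone in phosphate buffer at 0.02, 0.05 or 0.10 M, pH 6.5 or 8.0, ionic strength […] °C. Pyridinium UV absorbance maximum followed with time to give pseudo-first-order kobs and half-life.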

[8] = Half life at the ionic strength 0.10 M NaCl; assay type: ADME; summary of the method: as §3
MX1 = test: In vivo activity against murine MX-1 tumor system at the dose of 75 mg/kg, activity expressed as %T/C.; assay type: functional, Mus musculus
[9] = In vivo activity against murine M5076 tumor system at the dose of 25 mg/kg, activity expressed as body weight difference; assay type: functional, Mus musculus; summary of the method: as §1
[10] = In vivo activity against murine M5076 tumor system at the dose of 50 mg/kg, activity expressed as %T/C.; assay type: functional, Mus musculus
[11] = In vivo activity against murine M5076 tumor system at the dose of 25 mg/kg, activity expressed as TDS; 10/10; assay type: functional, Mus musculus; summary of the method: as §1
L1210 [12] = test: In vivo activity against murine L1210 tumor system at the dose of 25 mg/kg, activity expressed as %T/C.; assay type: functional, Mus musculus
Summary of the method: as §1, with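 “L1210 lymphocytic leukemia:” for “M5076:”, “injected” for “inoculated”, “repeated daily” for “then given every 4 days”, “five” for “four”, “5” for “14”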

P388 [13] = test: In vivo activity against P388 Lymphocytic Leukemia in CD2F1 mice at the dose of 12.5 mg/kg, activity expressed as body weight difference; assay type: functional, Mus musculus; summary of the method: as §2
[14] = Effect of Ionic strength (1.0M NaCl)on the hydrolysis of pyridinium Moity in 0.02 M buffer concentration, pH 7.4,25 degree C; assay type: ADME; summary of the method: as §3

Row | Compound | half-life [1] [min] | KE (L1210 [2]) | TDS [3] | TDS (P388 [4]) | T/C (P388 [5]) [%] | K obs [6] [min⁻¹] | K obs [7] [min⁻¹] | half-life [8] [min] | T/C (MX1) [%] | BWD [9] [g] | T/C [10] [%] | TDS [11] | T/C (L1210 [12]) [%] | BWD (P388 [13]) [g] | K obs [14] [min⁻¹]
1 | CC(C)NC(=O)OCc1c(COC(=O)NC(C)C)c(-c2ccn(C)c(=O)c2)n2c1CCC2 | 32.5 | -0.22 | 10 | 5 | 148 |  |  |  |  |  |  |  |  |  | 
2 | CC(C)NC(=O)OCc1c(COC(=O)NC(C)C)c(-c2cc[n+](C)c(F)c2)n2c1CCC2.[I-] |  |  |  |  |  | 0.024 | 0.0132 | 29.1 | 34 | 0.4 | 118 | 10 | 118 | -1.3 | 0.007
